Series [1] deals with Nakaseomyces glabratus. The experiment in a line: Antifungal activity against Candida glabrata 5376 infected in neutropenic ICR/Swiss mouse candidiasis model assessed as dose required for 1-log10 reduction in […] per kidney administered intraperitoneally every 48 hrs up to 4 days measured per 96 hrs. It is filed as functional. In a few lines:
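Neutropenic ICR/Swiss mice infected i.v. with the strain; therapy began 2 h later. Total doses of 1.25–320 mg/kg/96 h were given i.p. as 1, 2, 4 or 6 doses (q96h, q48h, q24h, q16h), three mice per regimen. Kidney CFU were counted after 4 days. Effect is the change from untreated controls at the end of therapy.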

Series [2] deals with Candida albicans. The experiment in a line: Antifungal activity against Candida albicans K-1 infected in neutropenic ICR/Swiss mouse candidiasis model assessed as dose required to maintain […] of 3.81 +/- 0.33 log10CFU per kidney administered intraperitoneally every 24 hrs up to 4 days measured per 24 hrs. In kind it is functional. In a few lines:
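Neutropenic mice (cyclophosphamide sc 150 mg/kg day −4, 100 mg/kg day −1 and day +2) infected iv via tail vein, 2 h before therapy. Drug given ip in 0.2 ml, diluted from DMSO stock in 0.9% NaCl, q24h for 4 days over five dose levels (0.078–20 mg/kg/24 h), 3 mice per regimen. Kidney CFU on SDA. Static dose taken from a sigmoid Emax (Hill) fit.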

The test system of series [3] is Nakaseomyces glabratus. Briefly: Antifungal activity against Candida glabrata 5376 infected in neutropenic ICR/Swiss mouse candidiasis model assessed as reduction of […] in kidney at 5 mg/kg, ip administered 2 hrs postinfection as single dose measured within 1 to 4 hrs post dosing by time-kill assay. It is filed as functional, organism-based. Also noted: dose 5 mg/kg. In a few lines: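 Neutropenic mice were infected i.v. and 2 h later given a single i.p. dose (1.25, 5 or 20 mg/kg). Groups of three treated and three control mice were killed at intervals over 96 h, and kidney CFU were counted on SDA (limit 100 CFU/ml). The post-antifungal effect is t − c: the time for a 1 log10 CFU/kidney increase once serum levels fall below the MIC in treated mice, minus the same time in controls.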

Series [4] has as its system Candida albicans. The experiment in a line: Antifungal activity against Candida albicans K-1 infected in neutropenic ICR/Swiss mouse candidiasis model assessed as suppression of fungal regrowth at 1.25 mg/kg, ip administered 2 hrs postinfection as single dose by time-kill assay. It is filed as functional, organism-based. Details: dose 1.25 mg/kg. The procedure, abridged: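 Single ip dose of 1.25, 5 or 20 mg/kg given 2 h after iv infection of neutropenic mice. Groups of 3 treated and 3 control mice sampled at 1–24 h intervals over 96 h. Kidney homogenates plated on SDA, 24 h at 35°C. PAFE = time for treated burden to rise 1 log10 CFU/kidney after serum level fell below MIC, minus the same time in controls.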

In series [5] the test system is Serum. Briefly: Fraction unbound in Candida glabrata 5376-infected neutropenic ICR/Swiss mouse serum at 1.25 mg/kg, ip administered 2 hrs postinfection as single dose. It is filed as ADME, organism-based. Also noted: dose 1.25 mg/kg, route intraperitoneal. Particulars: in vivo.
The subject of series [6] is Serum. Briefly: Fraction unbound in Candida glabrata 5376-infected neutropenic ICR/Swiss mouse serum at 20 mg/kg, ip administered 2 hrs postinfection as single dose measured after 32 hrs. It is filed as ADME, organism-based. Particulars: in vivo. Also noted: dose 20 mg/kg, route intraperitoneal.
Series [7] deals with Candida albicans. Briefly: Antifungal activity against Candida albicans K-1 infected in neutropenic ICR/Swiss mouse candidiasis model assessed as dose required for 1-log10 reduction in […] per kidney administered intraperitoneally every 16 hrs up to 4 days measured per 96 hrs. In kind it is functional. In a few lines: (§1)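 Neutropenic mice were infected iv with C. albicans K-1 2 h before therapy. Total doses of 1.25, 5, 20, 80 and 320 mg/kg/96 h were split into 1, 2, 4 or 6 ip doses (q96h, q48h, q24h, q16h), three mice per regimen. Effect is the log10 CFU/kidney relative to untreated controls at 96 h. Static and 1-log doses were taken from a Hill model fit.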

Series [8] concerns Nakaseomyces glabratus. Briefly: Antifungal activity against Candida glabrata 570 infected in neutropenic ICR/Swiss mouse candidiasis model assessed as dose required for 1-log10 reduction in […] per kidney administered intraperitoneally every 24 hrs up to 4 days measured per 24 hrs. It is filed as functional. The procedure, abridged: (§2)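 Neutropenic mouse disseminated candidiasis, with i.p. therapy starting 2 h after i.v. infection. Five total doses of 0.078–20 mg/kg/24 h were given q24h for 4 days, three mice per dose. Kidney CFU were counted at the end and compared with untreated controls. The dose giving a 1 log10 CFU/kidney reduction was derived from the sigmoid Hill dose–effect model.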

In series [9] the test system is Nakaseomyces glabratus. Briefly: Antifungal activity against Candida glabrata 513 infected in neutropenic ICR/Swiss mouse candidiasis model assessed as dose required for 1-log10 reduction in […] per kidney administered intraperitoneally every 24 hrs up to 4 days measured per 24 hrs. It is filed as functional. In a few lines:
as §2

For series [10], the system named is Candida albicans. The experiment in a line: Antifungal activity against Candida albicans K-1 infected in neutropenic ICR/Swiss mouse candidiasis model assessed as dose required to maintain […] of 3.90 +/- 0.15 log10CFU per kidney administered intraperitoneally once every 96 hrs measured per 96 hrs. It is filed as functional. In a few lines: as §1
Series [11] concerns Candida albicans. The experiment in a line: Antifungal activity against Candida albicans 580 assessed as partial growth inhibition after 24 hrs by CLSI end point method. In kind it is functional. Particulars: Candida albicans, 580, 24 h. The procedure, abridged: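 CLSI M27-A2 broth dilution. Two end points read against the drug-free control well: partial inhibition (CLSI end point) and complete inhibition. Run in duplicate on four separate occasions; value is the mean. Drug stock in DMSO, diluted in 0.9% NaCl.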

In series [12] the test system is Nakaseomyces glabratus. The experiment in a line: Antifungal activity against Candida glabrata 5592 assessed as partial growth inhibition after 24 hrs by CLSI end point method. In kind it is functional. Particulars: Nakaseomyces glabratus, 5592, 24 h. In a few lines:
(§3)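 Two end points were read against the drug-free control well: partial growth inhibition (the CLSI end point) and complete inhibition. Run in duplicate on four separate occasions; the value is the mean. Drug stock was made in DMSO and diluted in 0.9% NaCl.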

The subject of series [13] is Nakaseomyces glabratus. The experiment in a line: Antifungal activity against Candida glabrata 35315 assessed as complete growth inhibition after 24 hrs by CLSI end point method. In kind it is functional. Particulars: Nakaseomyces glabratus, 35315, 24 h. The procedure, abridged:
as §3

Series [14] deals with Candida albicans. The experiment in a line: Antifungal activity against Candida albicans K-1 infected in neutropenic ICR/Swiss mouse candidiasis model assessed as fungal count per kidney administered 2 hrs postinfection measured up to 48 hrs. It is filed as functional. In a few lines:
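Untreated neutropenic mice infected via the tail vein (inoculum about 6.1 log10 CFU/ml, 0.1 ml). Growth is the rise in kidney CFU over 48 h. Kidneys were homogenised, serially diluted 1:10 and plated on SDA for 24 h at 35°C. Mean of three mice.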

A short description of series [15]: AUC (0 to infinity) in serum of neutropenic ICR/Swiss mouse candidiasis model at 80 mg/kg, ip by reverse-phase high-pressure liquid chromatography. In kind it is ADME, organism-based. Details: time infinity, dose 80 mg/kg, route intraperitoneal. The procedure, abridged: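 Single ip dose in 0.2 ml to infected neutropenic mice. Serum from groups of three isoflurane-anaesthetised mice at 1, 4, 8, 12, 24 and 48 h, stored −80°C. Drug measured by reverse-phase HPLC with fluorescence detection against loratadine internal standard (calibration 10–50,000 ng/ml). Noncompartmental analysis; AUC by trapezoidal rule.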

A short description of series [16]: Elimination half life in serum of neutropenic ICR/Swiss mouse candidiasis model at 20 mg/kg, ip by reverse-phase high-pressure liquid chromatography. In kind it is ADME, organism-based. Details: dose 20 mg/kg, route intraperitoneal. Particulars: read-out: beta t1/2 (converted). The procedure, abridged:
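Infected neutropenic ICR/Swiss mice given single ip doses (5, 20 or 80 mg/kg; 0.2 ml); serum from three isoflurane-anaesthetised mice at 1, 4, 8, 12, 24 and 48 h, stored at −80°C, assayed by reverse-phase HPLC with fluorescence detection, loratadine internal standard, linear 10–50,000 ng/ml. Noncompartmental analysis; half-life by nonlinear least squares.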

The values that follow come from ChEMBL document CHEMBL1153564 (Antimicrob Agents Chemother, 2008).

In general, MIC refers to the smallest concentration in the dilution series that meets the test's criterion for growth inhibition. For orientation: AUC(0-inf) means total exposure, with the tail of the curve extrapolated. A higher AUC(0-inf) goes with high exposure.

In brackets after ≈: the same amount, converted by molar mass. Activity calls are given as the source filed them. Starred links: 1 amine or outer side, 2 acyl side, 3 side chain; linkers in the order of their positions; H or OH if unused. Positions of bridges follow the written chain, without caps; N, C: chain ends. Non-standard residues stand in square brackets, D forms with d. Residues, ends and D or L forms follow the SMILES beside them. *: point of attachment. pTerphenylCO(4''-OnC5H11) = CCCCCOc1ccc(-c2ccc(-c3ccc(C(=O)*)cc3)cc2)cc1; Orn(4R-OH,5R-OH) = O=C([C@H](C[C@@H](O)[C@@H](O)N[*:3])N[*:1])[*:2]; hTyr(3S-OH,4S-OH) = N[C@H](C(=O)O)[C@H](O)[C@@H](O)c1ccc(O)cc1; Pro(3S-OH,4S-Me) = C[C@H]1CN[C@H](C(=O)O)[C@H]1O; Hyp = O=C(O)[C@@H]1C[C@@H](O)CN1

For `CCCCCOc1ccc(-c2ccc(-c3ccc(C(=O)N[C@H]4C[C@@H](O)[C@@H](O)NC(=O)[C@@H]5[C@@H](O)[C@@H](C)CN5C(=O)[C@H]([C@@H](C)O)NC(=O)[C@H]([C@H](O)[C@@H](O)c5ccc(O)cc5)NC(=O)[C@@H]5C[C@@H](O)CN5C(=O)[C@H]([C@@H](C)O)NC4=O)cc3)cc2)cc1` [ANIDULAFUNGIN] ({pTerphenylCO(4''-OnC5H11)}-[Orn(4R-OH,5R-OH)]T[Hyp][hTyr(3S-OH,4S-OH)]T[Pro(3S-OH,4S-Me)]; lactam 1-C), the Activity with Nakaseomyces glabratus [1] turned out to be 27.4 mg/kg; with Candida albicans [2], 1.25 mg/kg; in the series on Candida albicans [7], 38.3 mg/kg; with Nakaseomyces glabratus [8], 3.72 mg/kg; in the series on Nakaseomyces glabratus [9], 4.13 mg/kg; in the series with Candida albicans [10], 3.07 mg/kg. The result in the series on Nakaseomyces glabratus [3] and in the series on Candida albicans [4] was Active. Further, the Fu with Serum [5] and in the series on Serum [6] was 1% each time. The MIC with Candida albicans [11] amounted to 0.015 µg/mL (≈ 0.0132 µM); in the series with Nakaseomyces glabratus [12] it was 0.06 µg/mL (≈ 0.0526 µM); in the series with Nakaseomyces glabratus [13], 1 µg/mL (≈ 0.877 µM). Further, the log10cfu in the series with Candida albicans [14] amounted to 4. In addition, the area under the curve AUC(0-inf) in [15] came out at 1980 µg·h/mL. Besides, the half-life in [16] was 882 min.
